In ChEMBL document CHEMBL1146900, “New opioid designed multiple ligand from Dmt-Tic and morphinan pharmacophores” (J Med Chem, 2006):
Active and inactive are the calls of the source. The rule behind the calls is not given here. Non-standard residues stand in square brackets, D forms with d. Residues, ends and D or L forms follow the SMILES beside them. Dmt = Cc1cc(O)cc(C)c1C[C@H](N)C(=O)O; Tic = O=C(O)[C@@H]1Cc2ccccc2CN1; βAla = NCCC(=O)O

Key:
[1] = target: T1, Delta-type opioid receptor (Homo sapiens, UniProt P41143); test: Antagonist activity against human delta opioid receptor expressed in CHO cells assessed as inhibition of SNC80-stimulated [35S]GTP-gamma-S binding; type: functional, cell-based
T1 sequence (P41143 whole entry): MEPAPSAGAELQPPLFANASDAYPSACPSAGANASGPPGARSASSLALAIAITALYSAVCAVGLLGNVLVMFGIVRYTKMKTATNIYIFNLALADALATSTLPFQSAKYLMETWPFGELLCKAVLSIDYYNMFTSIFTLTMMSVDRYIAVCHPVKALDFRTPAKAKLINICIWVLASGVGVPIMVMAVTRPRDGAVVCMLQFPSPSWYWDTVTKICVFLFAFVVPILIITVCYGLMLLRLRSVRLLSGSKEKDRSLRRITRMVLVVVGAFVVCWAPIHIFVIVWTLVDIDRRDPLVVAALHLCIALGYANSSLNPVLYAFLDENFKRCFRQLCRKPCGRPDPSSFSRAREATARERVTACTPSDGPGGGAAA
Outline: (§1)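 CHO membranes stably expressing a single human opioid receptor were incubated with agonist plus varying compound concentrations, and [35S]GTPγS binding was measured. Agonists: μ, DAMGO 200 nM; δ, SNC-80 100 nM; κ, U50,488 100 nM. Imax is the maximal percent inhibition of agonist-stimulated binding.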

[2] = target: T2, Kappa-type opioid receptor (Homo sapiens, UniProt P41145); test: Antagonist activity against human kappa opioid receptor expressed in CHO cells assessed as inhibition of U50488-stimulated [35S]GTPgammaS binding; type: functional, cell-based; outline: as §1
T2 sequence (P41145 whole entry): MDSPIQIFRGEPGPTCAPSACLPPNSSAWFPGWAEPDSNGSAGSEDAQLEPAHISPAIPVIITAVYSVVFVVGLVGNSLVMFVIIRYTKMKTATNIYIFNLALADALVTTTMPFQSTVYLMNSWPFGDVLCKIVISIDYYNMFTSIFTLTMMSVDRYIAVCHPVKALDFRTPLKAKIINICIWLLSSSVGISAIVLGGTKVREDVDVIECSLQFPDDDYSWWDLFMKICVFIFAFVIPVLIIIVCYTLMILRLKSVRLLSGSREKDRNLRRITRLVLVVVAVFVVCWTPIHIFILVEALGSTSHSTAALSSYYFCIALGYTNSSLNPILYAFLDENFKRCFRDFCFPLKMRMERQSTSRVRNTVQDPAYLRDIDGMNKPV

[3] = target: T2, Kappa-type opioid receptor; test: Inhibition of [3H]U-69593 binding to human kappa opioid receptor expressed in CHO cells at 10 uM; type: cell-based
[4] = target: T1, Delta-type opioid receptor; test: Agonist activity at human delta opioid receptor expressed in CHO cells assessed as stimulation of [35S]GTP-gamma-S binding; type: functional, cell-based
Outline: (§2)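 Membranes from CHO cells stably expressing only the human μ, δ or κ opioid receptor were incubated with various concentrations of compound, and stimulation of [35S]GTPγS binding was measured. Emax is the maximal percent stimulation. EC50 is the concentration giving 50% of Emax. EC50 was not calculated when Emax was 30% or lower.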

[5] = target: T2, Kappa-type opioid receptor; test: Agonist activity at human kappa opioid receptor expressed in CHO cells assessed as stimulation of [35S]GTPgammaS binding; type: functional, cell-based; outline: as §2
Mu-type opioid receptor [6] = target: T3, Mu-type opioid receptor (Homo sapiens, UniProt P35372); test: Displacement of [3H]DAMGO from human mu opioid receptor expressed in CHO cells; type: cell-based
T3 sequence (P35372 whole entry): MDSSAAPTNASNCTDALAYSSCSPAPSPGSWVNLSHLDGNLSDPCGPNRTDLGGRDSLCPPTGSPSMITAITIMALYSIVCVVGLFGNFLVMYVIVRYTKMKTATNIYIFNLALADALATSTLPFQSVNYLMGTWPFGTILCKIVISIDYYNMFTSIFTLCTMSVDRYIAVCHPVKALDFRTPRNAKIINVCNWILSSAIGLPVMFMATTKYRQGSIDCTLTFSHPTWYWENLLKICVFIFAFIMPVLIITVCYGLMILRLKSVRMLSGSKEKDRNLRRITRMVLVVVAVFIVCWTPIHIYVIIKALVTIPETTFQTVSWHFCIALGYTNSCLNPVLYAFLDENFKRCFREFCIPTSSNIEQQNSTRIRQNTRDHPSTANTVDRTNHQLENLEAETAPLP
Outline: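 Competition binding run on membranes prepared from CHO cells that stably express the human mu receptor.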

[7] = target: T2, Kappa-type opioid receptor; test: Displacement of [3H]U-69593 from human kappa opioid receptor expressed in CHO cells; type: cell-based
Mu-type opioid receptor [8] = target: T3, Mu-type opioid receptor; test: Antagonist activity against human mu opioid receptor expressed in CHO cells assessed as inhibition of DAMGO-stimulated [35S]GTP-gamma-S binding; type: functional, cell-based; outline: as §1
[9] = target: T1, Delta-type opioid receptor; test: Displacement of [3H]naltrindole from human delta opioid receptor expressed in CHO cells; type: cell-based
Mu-type opioid receptor [10] = target: T3, Mu-type opioid receptor; test: Agonist activity at human mu opioid receptor expressed in CHO cells assessed as stimulation of [35S]GTP-gamma-S binding; type: functional, cell-based; outline: as §2
[11] = target: Opioid receptors; mu & delta (Homo sapiens) (UniProt P41143+P35372); test: Selectivity for delta opioid receptor over mu opioid receptor; type: protein assay
Opioid receptors; mu & delta (Homo sapiens), sequence (P35372 whole entry, looked up): as the sequence (P35372 whole entry) above
Opioid receptors; mu & delta (Homo sapiens), sequence (P41143 whole entry, looked up): as the sequence (P41143 whole entry) above
Outline: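 Competition binding to membranes of CHO cells stably expressing human μ or δ opioid receptors, each receptor in separate membranes. Selectivity comes from comparing the affinities at the two receptors.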

Structure (SMILES) | IC50 [1] [nM] | Imax [1] [%] | Activity [2] | Ki [3] [nM] | EC50 [4] [nM] | Emax [4] [%] | EC50 [5] [nM] | Emax [5] [%] | Ki (Mu-type opioid receptor [6]) [nM] | Ki [7] [nM] | IC50 (Mu-type opioid receptor [8]) [nM] | Imax (Mu-type opioid receptor [8]) [%] | Ki [9] [nM] | EC50 (Mu-type opioid receptor [10]) [nM] | Emax (Mu-type opioid receptor [10]) [%] | Ratio Ki [11] | IC50 [2] | Imax [2] | inhibition [3] [%] | Activity [4]
Cc1cc(O)cc(C)c1C[C@H](N)C(=O)N1Cc2ccccc2C[C@H]1C(=O)NCCC(=O)Oc1ccc2c(c1)[C@@]13CCCC[C@H]1[C@@H](C2)N(CC1CCC1)CC3 | 3.9 | 84 | inactive | 0.28 | 2.8 | 18 | 6 | 130 | 0.69 | 0.28 | 97 | 47 | 1.5 | 8.9 | 79 |  |  |  |  | 
Cc1cc(O)cc(C)c1C[C@H](N)C(=O)N1Cc2ccccc2C[C@H]1C(=O)NCCC(=O)O (H-[Dmt]-[Tic]-[βAla]-OH) | 10 | 93 |  |  |  | 0.95 |  |  |  |  |  |  | 4.2 |  |  | 262 | Not Active | inactive | 62 | inactive
